Assay [1] concerns the target T1, Dihydrofolate reductase (Gallus gallus, UniProt P00378).
T1 sequence (P00378 whole entry): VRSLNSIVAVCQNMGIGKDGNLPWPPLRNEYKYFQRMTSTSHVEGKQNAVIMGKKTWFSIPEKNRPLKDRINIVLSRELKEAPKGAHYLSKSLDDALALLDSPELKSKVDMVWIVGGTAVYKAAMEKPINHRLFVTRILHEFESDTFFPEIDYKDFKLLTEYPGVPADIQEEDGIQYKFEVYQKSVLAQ
As to the kind of experiment: Inhibition of chicken liver Dihydrofolate reductase (dihydrofolate reductase). Summed up:
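Chicken liver DHFR vial (0.19 unit/mL) dissolved in 24 mL of 200 μM NADPH. Inhibitors in DMSO, final ≤0.5%. Activity with and without inhibitor read at 340 nm by stopped-flow spectrophotometry as NADPH is oxidized and dihydrofolate reduced.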

Assay [2] in a line: Selectivity measured as log[1/Ki(Lactobacillus casei DHFR)]-log[1/Ki(chicken liver DHFR)]. The procedure, abridged: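 Selectivity index calculated as log(1/Ki) for L. casei DHFR minus log(1/Ki) for chicken liver DHFR. Both Ki values came from stopped-flow 340 nm NADPH-oxidation assays, with jackknife estimation.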
Assay [3] deals with Dihydrofolate reductase (Lactobacillus casei, UniProt P00381). As to the kind of experiment: Inhibition of Dihydrofolate reductase from Lactobacillus casei. Also on record: species or system Lacticaseibacillus casei. Summed up:
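L. casei DHFR, from lyophilized powder, dissolved to about 0.5 unit/mL in 0.05 M Tris pH 7.20 with 50 mM mercaptoethanol and stored at −20 °C. Dihydrofolate and NADPH solutions kept at 0 °C. Inhibitors in DMSO, final ≤0.5%. Stopped-flow spectrophotometry at 340 nm followed NADPH oxidation and dihydrofolate reduction. Ki with 95% confidence limits by jackknife.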

Structures are written as SMILES. pKi: −log10 of the molar value.

Sequence of Dihydrofolate reductase (Lactobacillus casei, UniProt P00381) (P00381 whole entry): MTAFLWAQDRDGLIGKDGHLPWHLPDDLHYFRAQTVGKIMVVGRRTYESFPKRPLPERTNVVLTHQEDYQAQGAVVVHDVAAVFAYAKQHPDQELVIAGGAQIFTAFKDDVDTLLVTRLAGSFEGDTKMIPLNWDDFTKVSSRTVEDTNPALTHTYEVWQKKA

By pKi is commonly meant the Ki on a negative log10 scale, so that one unit is a factor of ten. For the compound `C=CCOc1ccccc1Cc1cnc(N)nc1N`, the figures for the pKi at Dihydrofolate reductase [1] and on Dihydrofolate reductase [3] were 4.67 and 4.87, respectively. Further, the Selectivity index in assay [2] turned out to be 0.2.

For `Nc1ncc(Cc2ccccc2F)c(N)n1`, the pKi at Dihydrofolate reductase [1] was 4.36; at Dihydrofolate reductase [3] it was 5.02. Moreover, the Selectivity index in assay [2] is 0.66.

In turn, `Cc1ccccc1Cc1cnc(N)nc1N` had a Selectivity index in assay [2] of 0.49. Besides, on Dihydrofolate reductase [3], the pKi is 5.02.

For the compound `CCOc1ccccc1Cc1cnc(N)nc1N`, the Selectivity index in assay [2] amounted to 0.09. The compound also showed a pKi at Dihydrofolate reductase [3] of 4.70.

Turning to `Nc1ncc(Cc2ccccc2Br)c(N)n1`, the pKi at Dihydrofolate reductase [1] is 4.91; at Dihydrofolate reductase [3] it was 5.00. This compound displayed a Selectivity index in assay [2] of 0.09.

With `NC(=O)COc1ccccc1Cc1cnc(N)nc1N`, the pKi on Dihydrofolate reductase [1] was 4.47; at Dihydrofolate reductase [3], 4.10. In assay [2], this compound came in with a Selectivity index of -0.37.

In the case of `COc1cccc(Cc2cnc(N)nc2N)c1`, the Selectivity index in assay [2] is 1.48.

Consider `Nc1ncc(Cc2ccccc2Cl)c(N)n1`, for which the figures for the pKi at Dihydrofolate reductase [1] and at Dihydrofolate reductase [3] were 4.76 and 5.02, respectively. The compound also displayed a Selectivity index in assay [2] of 0.26.

`Nc1ncc(Cc2ccccc2I)c(N)n1`: the pKi on Dihydrofolate reductase [1] was 5.06; on Dihydrofolate reductase [3] it was 4.94. The compound also came in with a Selectivity index in assay [2] of -0.12.

On to `CCCCOc1ccccc1Cc1cnc(N)nc1N`, for which, in assay [2], the Selectivity index was -0.61. For the same compound, at Dihydrofolate reductase [3], the pKi was 4.45.

On to `COc1ccccc1Cc1cnc(N)nc1N`, for which the results for the pKi at Dihydrofolate reductase [1] and at Dihydrofolate reductase [3] were 4.54 and 5.00, respectively. The same compound showed a Selectivity index in assay [2] of 0.46.

Take `COCc1ccccc1Cc1cnc(N)nc1N`: the pKi at Dihydrofolate reductase [1] is 4.40; at Dihydrofolate reductase [3] it was 4.55. In assay [2], this compound showed a Selectivity index of 0.15.

Consider `Nc1ncc(Cc2ccccc2O)c(N)n1`, for which the pKi at Dihydrofolate reductase [1] is 4.05; at Dihydrofolate reductase [3] it was 3.96. Besides, in assay [2], the Selectivity index is -0.09.

Take `CCCCCCOc1ccccc1Cc1cnc(N)nc1N`: the figures for the negative logarithm of the Ki (pKi) on Dihydrofolate reductase [1] and at Dihydrofolate reductase [3] were 5.10 and 4.00, respectively. This compound also had a Selectivity index in assay [2] of -1.1.

`Nc1ncc(Cc2ccccc2OCc2ccccc2)c(N)n1`: the pKi is 5.04 at Dihydrofolate reductase [1] and 4.74 on Dihydrofolate reductase [3]. In assay [2], this compound yielded a Selectivity index of -0.3.

The compound `Nc1ncc(Cc2ccccc2)c(N)n1` came in with a Selectivity index in assay [2] of 0.49.

Regarding `CS(=O)(=O)Oc1ccccc1Cc1cnc(N)nc1N`, the pKi at Dihydrofolate reductase [1] was 4.64; at Dihydrofolate reductase [3], 4.07. In assay [2], the Selectivity index is -0.57.

(Values after ChEMBL document CHEMBL1131154, “Quantitative structure-activity relationships of 2, 4-diamino-5-(2-X-benzyl)pyrimidines versus bacterial and avian dihydrofolate reductase” (J Med Chem, 1998).)
